The target of data set [1] is Replicase polyprotein 1ab (Severe acute respiratory syndrome coronavirus 2) (UniProt P0DTD1). Kind of data set: Inhibition of recombinant hexa-His tagged SARS-COV2 main protease expressed in Escherichia coli upto 30 uM using Dabcyl-KTSAVLQISGFRKM-E(Edans)-NH2 as substrate preincubated for 15 mins followed by substrate addition and measured after 1 hr by FRET assay. The conditions noted are these: time 75.0 min. In a few lines:
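Fluorescence (ex 340/em 475 nm) was read every 38 s for 1 h. IC50 came from initial velocities, in duplicate.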

Data set [2] addresses Cathepsin B (Homo sapiens) (UniProt P07858). Kind of data set: Inhibition of human cathepsin B upto 40 uM preincubated for 20 mins. In outline: (§1)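 Z-FR-AMC was added at 10 μM. Fluorescence (ex 355/em 460 nm) was read at room temperature every 5 min for 2 h, and initial velocities came from the linear portion.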
The target of data set [3] is T1, Cathepsin K (Homo sapiens) (UniProt P43235).
T1 sequence (whole entry): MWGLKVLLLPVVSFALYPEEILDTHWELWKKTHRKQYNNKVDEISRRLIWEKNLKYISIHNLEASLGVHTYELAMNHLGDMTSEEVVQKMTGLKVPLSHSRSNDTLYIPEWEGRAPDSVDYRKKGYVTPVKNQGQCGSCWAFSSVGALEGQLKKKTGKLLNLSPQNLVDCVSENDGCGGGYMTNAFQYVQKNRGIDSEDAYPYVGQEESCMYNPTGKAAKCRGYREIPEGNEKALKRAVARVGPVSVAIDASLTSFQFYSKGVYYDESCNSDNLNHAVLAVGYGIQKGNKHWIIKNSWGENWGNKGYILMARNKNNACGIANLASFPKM
The data set can be described thus: Inhibition of human cathepsin K upto 40 uM preincubated for 20 mins. In outline: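 Recombinant cathepsin K (0.042 nM) was preincubated with compound for 20 min in 50 mM NaOAc pH 5.5, 5 mM EDTA, 0.005% Triton X-100, 5 mM DTT and 1% DMSO. Z-FR-AMC was added at 5 μM. Fluorescence (ex 355/em 460 nm) was read at room temperature every 5 min for 2 h, and initial velocities came from the linear portion.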

Data set [4] has as its target Procathepsin L (Homo sapiens) (UniProt P07711). Kind of data set: Inhibition of human cathepsin L upto 40 uM preincubated for 20 mins. In outline:
as §1

The test system of data set [5] is SARS-CoV-2. The data set can be described thus: Antiviral activity against SARS-CoV-2 infected in HeLa cells expressing ACE2 pre-infected for 1 hr followed by compound addition and measured after 24 hrs. Type of data set: functional, organism-based. The conditions noted are these: Severe acute respiratory syndrome coronavirus 2.
Data set [6] has as its system SARS-CoV-2. Kind of data set: Antiviral activity against SARS-CoV-2 infected in HeLa cells expressing ACE2 at 3 uM pre-infected for 1 hr followed by compound addition and measured after 24 hrs by RT-qPCR analysis. Type of data set: functional, Severe acute respiratory syndrome coronavirus 2. Background: Real-time PCR tracks product formation cycle by cycle.
In data set [7] the target is Replicase polyprotein 1ab (Severe acute respiratory syndrome coronavirus 2) (UniProt P0DTD1). The data set can be described thus: Binding affinity to recombinant hexa-His tagged SARS-COV2 main protease expressed in Escherichia coli at 300 nM by in-gel fluorescence analysis. In a few lines:
(§2)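 E. coli-expressed Mpro was incubated with Alk-4d or Alk-4i at 30 °C for 1 h. Click chemistry followed at room temperature for 1 h in the dark, with final 25 μM TAMRA-azide, 1 mM TCEP, 100 μM THPTA and 1 mM CuSO4. Samples were boiled, run on 4–20% SDS-PAGE, scanned at ex 532/em 600 nm, and silver-stained to check loading.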

Data set [8] shares this target. Kind of data set: Binding affinity to SARS-COV2 main protease at 30 uM preincubated with nirmatrelvir followed by compound addition measured over 6 hrs. In a few lines:
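Pulse-chase competition: recombinant Mpro was pretreated with 1.5 μM nirmatrelvir at 30 °C, then given 30 μM Alk-4i probe for various times. Click conjugation to TAMRA-azide was followed by SDS-PAGE and in-gel fluorescence (ex 532, em 600 nm). The nirmatrelvir dissociation half-life was derived from the labeling curve.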

In data set [9] the test system is HEK293T. The data set can be described thus: Binding affinity to proteome in HEK293T cells at 10 uM after 5 hrs. Type of data set: cell-based. The settings on record: Homo sapiens. In a few lines:
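Parental HEK293T cells were treated with clickable probe at various concentrations for 5 h. Cells were harvested and lysed in NP40 buffer, and protein was normalised to 1 mg/mL. Lysates were click-conjugated to TAMRA azide, resolved by SDS-PAGE and imaged for in-gel fluorescence.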

The subject of data set [10] is HeLa. Kind of data set: Cytotoxicity against human HeLa cells expressing ACE2 upto 10 uM after 20 hrs by Cell Titer-Glo luminescent cell viability assay. Type of data set: toxicity, cell-based. In general terms: In ATP-based viability assays light output follows the ATP content of the culture.
Data set [11] deals with Replicase polyprotein 1ab (Severe acute respiratory syndrome coronavirus 2) (UniProt P0DTD1). Kind of data set: Binding affinity to recombinant hexa-His tagged SARS-COV2 main protease expressed in Escherichia coli incubated for 1 hr by SDS-PAGE gel electrophoresis method. In a few lines: as §2
The target is the same in data set [12]. Kind of data set: Binding affinity to recombinant hexa-His tagged SARS-COV2 main protease expressed in Escherichia coli pretreated with (1R,2S,5S)-3-((S)-3,3-dimethyl-2-(2,2,2-trifluoroacetamido)butanoyl)-6,6-dimethyl-N-((S)-1-((S)-2-oxopyrrolidin-3-yl)but-3-yn-2-yl)-3-azabicyclo[3.1.0]hexane-2-carboxamide followed by compound addition by SDS-PAGE gel electrophoresis method.

For data set [13] the target is unchanged. The data set can be described thus: Binding affinity to recombinant hexa-His tagged SARS-COV2 main protease expressed in Escherichia coli pretreated with nirmatrelvir followed by compound addition by SDS-PAGE gel electrophoresis method.
Data set [14] shares this target. Kind of data set: Binding affinity to recombinant hexa-His tagged SARS-COV2 main protease expressed in HEK293T cells by in-gel fluorescence analysis. Type of data set: cell-based. In a few lines:
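HEK293T cells were transiently transfected with an Mpro plasmid. At 24 h post-transfection, they were treated with probe (from a 1000× DMSO stock) in fresh DMEM/10% FBS. Cells were washed, lysed in NP40 buffer and normalised to 1 mg/mL protein. Lysates were click-conjugated to TAMRA-azide, then analysed by SDS-PAGE and fluorescence imaging.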

Data set [15] has the same target. The data set can be described thus: Binding affinity to recombinant hexa-His tagged SARS-COV2 main protease expressed in Escherichia coli at 10 uM pretreated with (1R,2S,5S)-3-((S)-3,3-dimethyl-2-(2,2,2-trifluoroacetamido)butanoyl)-6,6-dimethyl-N-((S)-5,5,5-trifluoro-1-((S)-2- oxopyrrolidin-3-yl)pent-3-yn-2-yl)-3-azabicyclo[3.1.0]hexane-2-carboxamide. In a few lines: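 Competition labeling: recombinant Mpro (1 μg) was […] competitor and clickable probe at the indicated concentrations, at 30 °C for 1 h. TAMRA-azide click reaction, SDS-PAGE and in-gel fluorescence imaging (ex 532/em 600 nm) followed.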

Active and inactive are the calls of the source. The calls are words filed in the database; no cut-off is given here. Residues, ends and D or L forms follow the SMILES beside them. *: point of attachment. Cbz = O=C(OCc1ccccc1)*

Procathepsin L (Homo sapiens), sequence (P07711 114-333 limits assumed): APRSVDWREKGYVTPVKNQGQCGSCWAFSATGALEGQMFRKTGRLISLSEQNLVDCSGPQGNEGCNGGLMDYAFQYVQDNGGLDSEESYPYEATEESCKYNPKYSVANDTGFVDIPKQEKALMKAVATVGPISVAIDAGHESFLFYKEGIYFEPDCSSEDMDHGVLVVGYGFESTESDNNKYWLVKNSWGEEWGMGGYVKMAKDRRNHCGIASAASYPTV

`CC(C)C[C@H](NC(=O)OCc1ccccc1)C(=O)N[C@H](C#N)CCC(N)=O`: in [1], the inhibition result is “inactive”.
On to `CC(C)C[C@H](NC(=O)OCc1ccccc1)C(=O)N[C@H](C=O)CCC(N)=O` (Cbz-Leu-Gln-aldehyde), for which the inhibition result in data set [1] was “inactive”.
For the molecule `C#C[C@H](C[C@@H]1CCNC1=O)NC(=O)[C@@H]1[C@@H]2[C@H](CN1C(=O)[C@@H](NC(=O)C(F)(F)F)C(C)(C)C)C2(C)C`, the inhibition entry in [2], in data set [3] and in data set [4] was “inactive” in each case. The Activity result in [5] is “Dose-Dependent Effect”; in data set [6], 100%.
As to `C#CC[C@H](NC(=O)C(F)(F)F)C(=O)N1C[C@H]2[C@@H]([C@H]1C(=O)N[C@H](C#CC(F)(F)F)C[C@@H]1CCNC1=O)C2(C)C`, the result in data set [7], in data set [8] and in [9] was Active.
Turning to `CC(C)(C)[C@H](NC(=O)C(F)(F)F)C(=O)N1C[C@H]2[C@@H]([C@H]1C(=O)N[C@H](C#CC(F)(F)F)C[C@@H]1CCNC1=O)C2(C)C`, the Activity entry is “Dose-Dependent Effect” in data set [5] and “Non-Toxic” in data set [10].
In the case of `C#CC[C@H](NC(=O)C(F)(F)F)C(=O)N1C[C@H]2[C@@H]([C@H]1C(=O)N[C@H](C#C)C[C@@H]1CCNC1=O)C2(C)C`, the outcome in data set [11] was Active. Further, the outcome in data set [12], in [13] and in data set [15] was inactive. The Activity result in [14] is “Dose-Dependent Effect”.

The values above are taken from ChEMBL document CHEMBL5365428, “Alkyne as a Latent Warhead to Covalently Target SARS-CoV-2 Main Protease” (J Med Chem, 2023).
